Reference: ChEMBL document CHEMBL3526050, “Elucidation of the metabolic pathways and the resulting multiple metabolites of almorexant, a dual orexin receptor antagonist, in humans” (Drug Metab Dispos, 2013)
Values belong to the molecule of their own block, whether it stands above or below them.

How the values were obtained:
Details in all cases: in vivo
Homo sapiens [1] = test: AUC (0 to t) in healthy human treated with [14C]almorexant at 200 mg, po dosed as single dose; assay type: ADME, organism-based, Plasma
Outline: (§1)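 Plasma from 6 subjects given one 200 mg oral 14C dose, pooled over at least 2 time points and acetonitrile-precipitated. Radio-LC-MS/MS used a C18 column with ammonium formate pH 4.0/acetonitrile gradient and 0.15-min fractions scintillation-counted. Peak radioactivity converted to ng-equivalents/mL to give AUC0-t. Co-eluting metabolites grouped and expressed relative to parent AUC and to total radioactivity.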

[2] = Tmax in healthy human at 200 mg, po dosed as single dose; assay type: ADME, organism-based
Outline: (§2)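 Plasma parent and metabolites M3, M5, M6, M8 after one 200 mg oral 14C dose in 6 fasted male subjects, sampled 0.17–240 h. Validated LC-MS/MS with penta-deuterated internal standards and positive ESI. Low range 0.4/1.0–100 ng/mL using supported liquid extraction, high range 50–1000 ng/mL using protein precipitation. Noncompartmental analysis, geometric means (95% CI), Tmax median (range).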

Homo sapiens [3] = test: Drug level in healthy human treated with [14C]almorexant at 200 mg, po dosed as single dose relative to almorexant; assay type: ADME, organism-based; outline: as §1
Homo sapiens [4] = test: Tlast in healthy human treated with [14C]almorexant at 200 mg, po dosed as single dose; assay type: ADME, organism-based; outline: as §1
Plasma = test: Drug level in plasma of healthy human treated with [14C]almorexant at 200 mg, po dosed as single dose; assay type: ADME, organism-based; outline: as §1
Homo sapiens [5] = test: Drug level in healthy human treated with [14C]almorexant at 200 mg, po dosed as single dose relative to total radioactivity; assay type: ADME, organism-based; outline: as §1
[6] = Drug level in feces of healthy human treated with [14C]almorexant at 200 mg, po dosed as single dose; assay type: ADME, organism-based
Outline: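 Feces pooled by weight across 6 subjects (0–48 to 192–332 h) and extracted three times with acetonitrile, then dried and reconstituted. Analyzed by radio-LC-MS/MS with a methanol/acetonitrile gradient and scintillation-counted fractions. Procedural recovery was 73.0%. Reported as percent of administered radioactive dose.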

Homo sapiens [7] = test: Tmax in healthy human treated with [14C]almorexant at 200 mg, po dosed as single dose; assay type: ADME, organism-based; outline: as §2
Homo sapiens [8] = test: Half life in healthy human treated with [14C]almorexant at 200 mg, po dosed as single dose; assay type: ADME, organism-based; outline: as §2
Homo sapiens [9] = test: AUC (0 to infinity) in healthy human treated with [14C]almorexant at 200 mg, po dosed as single dose; assay type: ADME, organism-based, Plasma; design: dose 200 mg, route oral, time infinity
Homo sapiens [10] = test: Cmax in healthy human treated with [14C]almorexant at 200 mg, po dosed as single dose; assay type: ADME, organism-based; design: dose 200 mg, route oral

SMILES: COc1cc2c(cc1OC)[C@H](CC(O)c1ccc(C(F)(F)F)cc1)NCC2 (stereo partly specified)
- Drug metabolism (Plasma): metabolite_detected

SMILES: COc1cc2c(cc1OC)[C@H](CCc1ccc(C(F)(F)F)cc1)NC[C@H]2O (racemic)
- AUCt (Homo sapiens [1]): 17.2 ng.Eq.hr/ml
- Tmax [2]: 1.6 h
- Drug uptake (Homo sapiens [3]): 28.1%
- Tlast (Homo sapiens [4]): 1.6 h
- Drug uptake (Homo sapiens [5]): 0.03%

SMILES: CNC(=O)[C@@H](c1ccccc1)[n+]1ccc2cc(OC)c(OC)cc2c1CCc1ccc(C(F)(F)F)cc1
- Drug metabolism [6]: metabolite_detected
- Tmax (Homo sapiens [7]): 0.9 h
- t1/2 (Homo sapiens [8]): 26.3 h
- AUC (Homo sapiens [9]): 0.282 µg·h/mL
- Drug metabolism (Plasma): metabolite_detected
- Cmax (Homo sapiens [10]): 0.0804 µg/mL

Now from value to molecule:

- AUCt (Homo sapiens [1]): 17.2 ng.Eq.hr/ml
- Tmax [2]: 1.6 h
- Drug uptake (Homo sapiens [3]): 28.1%
- Tlast (Homo sapiens [4]): 1.6 h
- Drug metabolism (Plasma): metabolite_detected
- Drug uptake (Homo sapiens [5]): 0.03%
SMILES: COc1cc2c(cc1OC)[C@H](CC(O)c1ccc(C(F)(F)F)cc1)N([C@@H](C(N)=O)c1ccccc1)CC2 (stereo partly specified)

- Drug metabolism [6]: metabolite_detected
- Tmax (Homo sapiens [7]): 0.8 h
- t1/2 (Homo sapiens [8]): 22.1 h
- AUC (Homo sapiens [9]): 0.16 µg·h/mL
- Drug metabolism (Plasma): metabolite_detected
- Cmax (Homo sapiens [10]): 0.0257 µg/mL
SMILES: CNC(=O)[C@@H](c1ccccc1)N1CCc2cc(O)c(OC)cc2[C@@H]1CCc1ccc(C(F)(F)F)cc1

- Drug metabolism [6]: metabolite_detected
SMILES: CNC(=O)[C@@H](c1ccccc1)N1CCc2cc(O)c(O)cc2[C@@H]1CCc1ccc(C(F)(F)F)cc1

- Drug metabolism [6]: metabolite_detected
SMILES: CNC(=O)[C@@H](c1ccccc1)[n+]1ccc2cc(O)c(OC)cc2c1CCc1ccc(C(F)(F)F)cc1
